Experimental data: the RNAGym collection of RNA variant scans (doi:10.1126/science.aae0568)
Variants at the floor of the assay were thinned out.

B1: tRNA (parent)
chain: GUUCCGUUGGCGUAAUGGUAACGCGUCUCCCUCCUAAGGAGAAGACUGCGGGUUCGAGUCCCGUACGGAACG

Variants of: B1
Assay: yeast fitness relative to wild type (ratio to wild type); higher = fitter; tRNA-Arg(CCU), competitive growth, 37 C, YPD
How it was run: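 The tRNA-Arg(CCU) gene variants were made by chemical synthesis with a 3% per-site mutation rate at 69 sites and inserted at the native genomic locus of Saccharomyces cerevisiae. After pooling, the strains were competed in YPD at 37°C for 24 hours in six parallel replicates. Gene amplicons from the start population and each end population were read by 100-nucleotide paired-end sequencing, and Darwinian fitness relative to wild type was taken from genotype frequency changes. Genotypes needed ≥ 100 starting reads, and estimates < 0.5 were set to 0.5.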

Compared with G10A G67A, G10A G67C is higher in yeast fitness: 0.75 for the first, 0.819 for the second.

Going from G10A A40C to G10A G12A, the yeast fitness rises from 0.771 to 0.805.

G10A A37U A65U and G10A A21G C27U A40U cannot be ordered by yeast fitness: ≤ 0.5 for the first, ≤ 0.5 for the second.

Compared with G10A G52A A69U, G10A C34A is higher in yeast fitness: ≤ 0.5 for the first, 0.712 for the second.

First: G10A C30U G41A A69C
Second: G10A C22A A43G C55A
The yeast fitness of the first is higher: 0.548 for the first, ≤ 0.5 for the second.

G10A C22U A70U and G10A G12A C29G A65U cannot be ordered by yeast fitness: ≤ 0.5 for the first, ≤ 0.5 for the second.

Compared with G10A C24A C49G G58C, G10A G41A C60G A65G is higher in yeast fitness: ≤ 0.5 for the first, 0.529 for the second.

Compared with G10A G18A C46A, G10A G38C A57G is lower in yeast fitness: 0.539 for the first, ≤ 0.5 for the second.

G10A C24A G52U and G10A C29G A43U U53G cannot be ordered by yeast fitness: ≤ 0.5 for the first, ≤ 0.5 for the second.

Going from G10A U19A A40C A42C to G10A A20G C46U G50U C55U, the yeast fitness falls from 0.541 to ≤ 0.5.

G10A C30U C34U A42G A69C A70G and G10A U13G C27U C46G cannot be ordered by yeast fitness: ≤ 0.5 for the first, ≤ 0.5 for the second.

Going from G10A A15C A45C C49G G67U A69C to G10A G58A A69U, the yeast fitness rises from ≤ 0.5 to 0.54.

First: G10A C11U A15G C30U U47C C61G A69C
Second: G10A A36C A43U
The yeast fitness of the first is lower: ≤ 0.5 for the first, 0.573 for the second.

G10A U16C A36G G48C and G10A A40U G52C cannot be ordered by yeast fitness: ≤ 0.5 for the first, ≤ 0.5 for the second.

G10A A20U U35C G48C C60A and G10A C22U U47C G68A cannot be ordered by yeast fitness: ≤ 0.5 for the first, ≤ 0.5 for the second.

G10A U16A G17A U32A A42U G48C and G10A G17A U35G A36G A40C A57C C62A cannot be ordered by yeast fitness: ≤ 0.5 for the first, ≤ 0.5 for the second.

First: G10A A57U U59A A65C
Second: G10A A36G U59C A70G
The yeast fitness of the first is higher: 0.561 for the first, ≤ 0.5 for the second.

First: G10A C55A
Second: G10A U13A C24U
The yeast fitness of the first is higher: 0.67 for the first, 0.599 for the second.

First: G10A U16A U64A
Second: G10A C49A C61U
The yeast fitness of the first is higher: 0.544 for the first, ≤ 0.5 for the second.

Compared with G10A C24U A36C, G10A A20U A45U C55U A70C is higher in yeast fitness: ≤ 0.5 for the first, 0.576 for the second.

First: G10A C30U C33G U64C
Second: G10A A20U C30A C62U
The yeast fitness of the first is higher: 0.662 for the first, ≤ 0.5 for the second.

Compared with G10A A36C A45C A70U, G10A A15C A45C C49G is higher in yeast fitness: ≤ 0.5 for the first, 0.553 for the second.

G10A A20G U26C A69C A70G and G10A G52A A57G C66U cannot be ordered by yeast fitness: ≤ 0.5 for the first, ≤ 0.5 for the second.

Compared with G10A C33G A43G G58A G67A A69U, G10A A21G C22U C55U is lower in yeast fitness: 0.543 for the first, ≤ 0.5 for the second.

First: G10A A45C C49U
Second: G10A A36U A43G
The yeast fitness of the first is higher: 0.652 for the first, 0.607 for the second.

G10A C34U A43G and G10A C24A C62U cannot be ordered by yeast fitness: ≤ 0.5 for the first, ≤ 0.5 for the second.

G10A C31G G44A G56C and G10A G51C G58U cannot be ordered by yeast fitness: ≤ 0.5 for the first, ≤ 0.5 for the second.

Compared with G10A C30A A42G A43U, G10A A65G A70C is higher in yeast fitness: ≤ 0.5 for the first, 0.65 for the second.

First: G10A C33U U59C
Second: G10A A21G A65C
The yeast fitness of the first is lower: ≤ 0.5 for the first, 0.545 for the second.

First: G10A C11U C29A C34A G44A A69C
Second: G10A C24U C49U
The yeast fitness of the first is lower: ≤ 0.5 for the first, 0.53 for the second.

Compared with G10A A15U A21C G25C C66U G67U G68A, G10A C66A is higher in yeast fitness: ≤ 0.5 for the first, 0.545 for the second.

Going from G10A C66G to G10A G18A C27G A37G G38A A57U, the yeast fitness falls from 0.592 to ≤ 0.5.

First: G10A A70C
Second: G10A A70U
The yeast fitness of the first is lower: 0.856 for the first, 0.894 for the second.

G10A U16A U32C A65G and G10A C27A A37U G52A U54C G56C A57G cannot be ordered by yeast fitness: ≤ 0.5 for the first, ≤ 0.5 for the second.

Going from G10A A15C C34A G56A to G10A A36C A42U, the yeast fitness rises from ≤ 0.5 to 0.557.

Compared with G10A A45U, G10A A45C is lower in yeast fitness: 0.673 for the first, 0.66 for the second.

Going from G10A U13C G18C A20U C30A to G10A C62G, the yeast fitness rises from ≤ 0.5 to 0.64.

G10A A14U C31A U35G C46A A65U and G10A C29A A45U cannot be ordered by yeast fitness: ≤ 0.5 for the first, ≤ 0.5 for the second.

Compared with G10A A21C A57U, G10A C11U is higher in yeast fitness: ≤ 0.5 for the first, 0.777 for the second.

First: G10A C11G
Second: G10A C29A A57C U59A
The yeast fitness of the first is higher: 0.565 for the first, ≤ 0.5 for the second.

G10A G25A C29G C31U and G10A U16A C31A G51A A70U cannot be ordered by yeast fitness: ≤ 0.5 for the first, ≤ 0.5 for the second.

Going from G10A G41A to G10A G41C, the yeast fitness rises from 0.661 to 0.717.

First: G10A A65C
Second: G10A A65U
The yeast fitness of the first is lower: 0.786 for the first, 0.788 for the second.

G10A U16A G63A and G10A C11A A20U C66G cannot be ordered by yeast fitness: ≤ 0.5 for the first, ≤ 0.5 for the second.

G10A C11A A14G A15G G38A and G10A C29G G39C cannot be ordered by yeast fitness: ≤ 0.5 for the first, ≤ 0.5 for the second.

G10A G18A A36G U53A A70G and G10A A42U U59A cannot be ordered by yeast fitness: ≤ 0.5 for the first, ≤ 0.5 for the second.

Compared with G10A A21C G52C, G10A G25A is higher in yeast fitness: ≤ 0.5 for the first, 0.862 for the second.

Going from G10A A14U C66U to G10A C24U C55U C66U, the yeast fitness rises from ≤ 0.5 to 0.52.

Going from G10A G17A A37U to G10A G38C, the yeast fitness rises from ≤ 0.5 to 0.549.

G10A U19A A42G A65C and G10A A45U U53G A65C cannot be ordered by yeast fitness: ≤ 0.5 for the first, ≤ 0.5 for the second.

G10A A37U G39A A57U and G10A A21U C27U C49A U64C cannot be ordered by yeast fitness: ≤ 0.5 for the first, ≤ 0.5 for the second.

G10A G17A C31G and G10A C31A U32C G41C cannot be ordered by yeast fitness: ≤ 0.5 for the first, ≤ 0.5 for the second.

G10A C24U C60U and G10A C29G C34G cannot be ordered by yeast fitness: ≤ 0.5 for the first, ≤ 0.5 for the second.

First: G10A A21G A40U
Second: G10A U13A C24A U54A
The yeast fitness of the first is higher: 0.558 for the first, ≤ 0.5 for the second.

Compared with G10A G48C G67C, G10A C30A G48A is lower in yeast fitness: 0.56 for the first, 0.559 for the second.

G10A C30U U47A and G10A G39U A57C A70U cannot be ordered by yeast fitness: ≤ 0.5 for the first, ≤ 0.5 for the second.

G10A G23C C61G and G10A U16A C31A G52C cannot be ordered by yeast fitness: ≤ 0.5 for the first, ≤ 0.5 for the second.

G10A G41C C61G and G10A C61G C66U A69U cannot be ordered by yeast fitness: ≤ 0.5 for the first, ≤ 0.5 for the second.

First: G10A C24A C29G U35A A36U
Second: G10A C31U C34A A40G U59A
The yeast fitness of the first is lower: ≤ 0.5 for the first, 0.596 for the second.

Going from G10A A57U A65C A70G to G10A C31U A37G, the yeast fitness rises from ≤ 0.5 to 0.796.

First: G10A C24G G68A
Second: G10A A15U A21C G25C
The yeast fitness of the first is higher: 0.735 for the first, 0.533 for the second.

First: G10A C31A G41C
Second: G10A C49U
The yeast fitness of the first is lower: ≤ 0.5 for the first, 0.697 for the second.

Compared with G10A C49G, G10A A20C G38A G41A C49U A65U is lower in yeast fitness: 0.668 for the first, ≤ 0.5 for the second.

G10A A20U C30U G56A A65G C66A G68C and G10A A57U U59C cannot be ordered by yeast fitness: ≤ 0.5 for the first, ≤ 0.5 for the second.

First: G10A G18A C27G A37G G38A
Second: G10A A36C A45C
The yeast fitness of the first is lower: ≤ 0.5 for the first, 0.634 for the second.

G10A A20C C27G A40G A70C and G10A C30A C62A cannot be ordered by yeast fitness: ≤ 0.5 for the first, ≤ 0.5 for the second.

Going from G10A A43G G50A to G10A G23C C29U A36C A57U G63A, the yeast fitness falls from 0.573 to ≤ 0.5.

G10A U13G C27U C46G G67A and G10A C55G C60A C66A A69U cannot be ordered by yeast fitness: ≤ 0.5 for the first, ≤ 0.5 for the second.

G10A G18A A69C and G10A A15G C34G G68A cannot be ordered by yeast fitness: ≤ 0.5 for the first, ≤ 0.5 for the second.

G10A A15G C34G G68C and G10A G17C C30G C33G C61A A69U A70G cannot be ordered by yeast fitness: ≤ 0.5 for the first, ≤ 0.5 for the second.

G10A A65U G68A and G10A G18C C24U C30G C62U cannot be ordered by yeast fitness: ≤ 0.5 for the first, ≤ 0.5 for the second.

First: G10A C27G C60A
Second: G10A U13C
The yeast fitness of the first is lower: ≤ 0.5 for the first, 0.658 for the second.

G10A C24A A43C and G10A A21C C61G U64C cannot be ordered by yeast fitness: ≤ 0.5 for the first, ≤ 0.5 for the second.

G10A C30A C55A G58A and G10A G23A U35G cannot be ordered by yeast fitness: ≤ 0.5 for the first, ≤ 0.5 for the second.

First: G10A A14U U19A G23C C29A C66A
Second: G10A C31G
The yeast fitness of the first is lower: ≤ 0.5 for the first, 0.651 for the second.

G10A C22U G68A and G10A C55G G58A cannot be ordered by yeast fitness: ≤ 0.5 for the first, ≤ 0.5 for the second.

Going from G10A G17A C66G to G10A A20C C27G A40G G56C, the yeast fitness falls from 0.623 to ≤ 0.5.

Going from G10A G39C to G10A C46U, the yeast fitness rises from 0.763 to 0.812.

G10A A36C A37G C49A and G10A A15C G39C cannot be ordered by yeast fitness: ≤ 0.5 for the first, ≤ 0.5 for the second.

Going from G10A G17A A36G A40C A57C C62A to G10A C33U U64A, the yeast fitness rises from ≤ 0.5 to 0.553.

Compared with G10A A15C G25A, G10A A20G G41A C49U U53A C66G is lower in yeast fitness: 0.582 for the first, ≤ 0.5 for the second.

First: G10A C27A A36U A37U G48C C61G A69U
Second: G10A C27U
The yeast fitness of the first is lower: 0.576 for the first, 0.817 for the second.

Compared with G10A C27G, G10A A43G G56U A69G is lower in yeast fitness: 0.551 for the first, ≤ 0.5 for the second.

In the case of G10A A57U A65U, the yeast fitness is reported as ≤ 0.5.
